Source: ChEMBL document CHEMBL4041481, “Linker-switch approach towards new ATP binding site inhibitors of DNA gyrase B” (Eur J Med Chem, 2017)

How the values were obtained:
[1] = target: DNA gyrase subunit B (Escherichia coli) (UniProt P0AES6); assay: Inhibition of Escherichia coli DNA ATCC 25922 gyrase B assessed as residual activity at 100 uM using relaxed pNO1 DNA as substrate incubated for 30 mins and measured by sybrGOLD staining based fluorescence assay; conditions: Escherichia coli ATCC 25922
How it was run: (§1)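 Gyrase supercoiling with 1.5 U enzyme and 0.75 µg relaxed pNO1 plasmid. 30 min at 37 °C, stopped with pH 5.0 TF buffer. Triplex capture on immobilized biotinylated oligonucleotide, 30 min at room temperature. Residual activity at 100 µM; 1% DMSO negative control.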

DNA gyrase subunit B [2] = target: T1, DNA gyrase subunit B (Escherichia coli, UniProt P0AES6); assay: Inhibition of Escherichia coli ATCC 25922 DNA gyrase B using relaxed pNO1 DNA as substrate incubated for 30 mins and measured by sybrGOLD staining based fluorescence assay
DNA gyrase subunit B [3] = target: T1, DNA gyrase subunit B; assay: Binding affinity to Escherichia coli ATCC 25922 DNA gyrase B by surface plasmon resonance assay
How it was run: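 Running buffer: 10 mM Hepes, 150 mM NaCl, 3 mM EDTA, 0.005% P20, pH 7.4, plus 1% DMSO. Injections at 30 µL/min for 90 s, 120 s dissociation. At least eight concentrations, three parallel titrations. Kd from 1:1 steady-state fit of responses 5 s before injection end.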

[4] = target: DNA gyrase subunit B (Staphylococcus aureus) (UniProt P0A0K8); assay: Inhibition of Staphylococcus aureus DNA gyrase B assessed as residual activity at 100 uM using relaxed pNO1 DNA as substrate incubated for 30 mins and measured by sybrGOLD staining based fluorescence assay
How it was run: as §1, with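 “temperature. Washed, SybrGOLD-stained, fluorescence 485/535 nm.” for “temperature.”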

DNA gyrase subunit B [5] = target: DNA gyrase subunit B (Staphylococcus aureus, UniProt P0A0K8); assay: Inhibition of Staphylococcus aureus DNA gyrase B using relaxed pNO1 DNA as substrate incubated for 30 mins and measured by sybrGOLD staining based fluorescence assay
[6] = Inhibition of Staphylococcus aureus DNA gyrase using relaxed pBR322 DNA as substrate after 3 hrs by agarose electrophoresis
[7] = Inhibition of Escherichia coli DNA gyrase using relaxed pBR322 DNA as substrate after 3 hrs by agarose electrophoresis

| Activity [1] [%] | IC50 (DNA gyrase subunit B [2]) [µM] | SMILES | further results |
| --- | --- | --- | --- |
|  | 8.08 | O=C(NC1CCN(C(=O)c2ccc(O)c(O)c2)CC1)c1cc(Cl)c(Cl)[nH]1 |  |
|  | 11.2 | COC(=O)CCCC(=O)N1CCC(NC(=O)c2cc(Br)c(Br)[nH]2)CC1 |  |
|  | 20.9 | COC(=O)CCC(=O)N1CCC(NC(=O)c2cc(Br)c(Br)[nH]2)CC1 |  |
| 100 |  | O=C(O)CCC(=O)N1CCC(NC(=O)c2ccc[nH]2)CC1 |  |
|  | 480 | COC(=O)c1ccc(C(=O)N2CCC(NC(=O)c3cc(Br)c(Br)[nH]3)CC2)cc1 |  |
| 100 |  | COC(=O)CCC(=O)N1CCC(NC(=O)c2cc3ccccc3[nH]2)CC1 |  |
| 100 |  | COC(=O)CNC(=O)[C@H]1CC[C@@H](NC(=O)c2cc(Br)c(Br)[nH]2)CC1 |  |
|  | 10.8 | O=C(O)CC(=O)N1CCC(NC(=O)c2cc(Br)c(Br)[nH]2)CC1 | Activity [4]: 80% |
|  | 0.48 | Cc1[nH]c(C(=O)NC2CCN(C(=O)CCC(=O)O)CC2)c(Cl)c1Cl |  |
| 36 |  | C=CCN(C(=O)c1cc(Br)c(Br)[nH]1)C1CCN(C(=O)CCC(=O)OC)CC1 |  |
|  | 100 | O=C(O)CC(=O)N1CCC(NC(=O)c2cc3ccccc3[nH]2)CC1 |  |
|  | 13.7 | COC(=O)CC(=O)N1CCC(NC(=O)c2cc(Br)c(Br)[nH]2)CC1 |  |
|  | 3.18 | O=C(O)CCCC(=O)N1CCC(NC(=O)c2cc(Br)c(Br)[nH]2)CC1 | Activity [4]: 71% |
| 100 |  | COC(=O)CC(=O)N1CCC(NC(=O)c2cc3ccccc3[nH]2)CC1 |  |
| 100 |  | CC(C)(C)OC(=O)N1CCC(NC(=O)c2cc3ccccc3[nH]2)CC1 |  |
|  | 49.2 | O=C(O)C(=O)N1CCC(NC(=O)c2cc(Br)c(Br)[nH]2)CC1 |  |
| 100 |  | COC(=O)CCC(=O)N1CCC(N(Cc2ccccc2)C(=O)c2cc(Br)c(Br)[nH]2)CC1 |  |
|  | 1.55 | O=C(O)CCC(=O)N1CCC(NC(=O)c2cc(Br)c(Br)[nH]2)CC1 | Kd (DNA gyrase subunit B [3]): 12.6 µM; IC50 (DNA gyrase subunit B [5]; read-out: IC50): 93.8 µM |
|  | 4.35 | CCOC(=O)C(=O)N1CCC(NC(=O)c2cc(Br)c(Br)[nH]2)CC1 | Activity [4]: 74% |
| 100 |  | C=CCN(C(=O)c1cc2ccccc2[nH]1)C1CCN(C(=O)CCC(=O)OC)CC1 |  |
| 100 |  | O=C(O)CCC(=O)N1CCC(NC(=O)c2cc3ccccc3[nH]2)CC1 |  |
| 100 |  | COC(=O)CCNC(=O)[C@H]1CC[C@@H](NC(=O)c2cc(Br)c(Br)[nH]2)CC1 |  |
| 100 |  | COC(=O)CCNC(=O)[C@H]1CC[C@H](NC(=O)c2cc(Br)c(Br)[nH]2)CC1 |  |
| 29 |  | C=CCN(C(=O)c1cc(Br)c(Br)[nH]1)C1CCN(C(=O)CCC(=O)O)CC1 |  |
| 88 |  | COC(=O)c1ccc(C(=O)N2CCC(NC(=O)c3cc4ccccc4[nH]3)CC2)cc1 |  |
|  | > 50 | CC(C)(C)OC(=O)N1CCC(NC(=O)c2cc(Br)c(Br)[nH]2)CC1 |  |
| 100 |  | COC(=O)CCC(=O)N1CCC(N(Cc2ccccc2)C(=O)c2cc3ccccc3[nH]2)CC1 |  |
| 100 |  | COC(=O)CNC(=O)[C@H]1CC[C@H](NC(=O)c2cc(Br)c(Br)[nH]2)CC1 |  |
| 100 |  | COC(=O)CCC(=O)N1CCC(NC(=O)c2ccc[nH]2)CC1 |  |
|  | 20 | COC(=O)CCC(=O)N1CCC(NC(=O)c2[nH]c(C)c(Cl)c2Cl)CC1 |  |

The next lines start with the compound.

| SMILES | Activity [1] [%] | IC50 (DNA gyrase subunit B [2]) [µM] | further results |
| --- | --- | --- | --- |
| Nc1ncc(C(=O)N2CCN(C(=O)c3cccnc3)CC2)[nH]1 | 100 |  |  |
| O=C(O)c1ccc(C(=O)N2CCC(NC(=O)c3cc4ccccc4[nH]3)CC2)cc1 | 100 |  |  |
| N#Cc1ccc(C(=O)N2CCC(NC(=O)c3cc(Br)c(Br)[nH]3)CC2)cc1 | 100 |  |  |
| COC(=O)c1ccc(CN2CCC(NC(=O)c3cc(Br)c(Br)[nH]3)CC2)cc1 | 100 |  |  |
| O=C(O)c1cccc(CN2CCC(NC(=O)c3cc(Br)c(Br)[nH]3)CC2)c1 |  | 49.5 | Kd (DNA gyrase subunit B [3]): 11.2 µM; Activity [4]: 100% |
| O=C(O)CCNC(=O)[C@H]1CC[C@H](CNC(=O)c2cc(Br)c(Br)[nH]2)CC1 | 100 |  |  |
| C=CCN(C(=O)c1cc2ccccc2[nH]1)C1CCN(C(=O)CCC(=O)O)CC1 | 100 |  |  |
| O=C(O)c1ccc(C(=O)N2CCC(NC(=O)c3cc(Br)c(Br)[nH]3)CC2)cc1 |  | 14.9 | Kd (DNA gyrase subunit B [3]): 256 µM; Activity [4]: 84% |
| O=C(O)CCC(=O)N1CCC(N(Cc2ccccc2)C(=O)c2cc(Br)c(Br)[nH]2)CC1 |  | 49.5 | Kd (DNA gyrase subunit B [3]): 11.2 µM |
| O=C(O)CCNC(=O)[C@H]1CC[C@H](NC(=O)c2cc(Br)c(Br)[nH]2)CC1 | 100 |  |  |
| COC(=O)CNC(=O)[C@H]1CC[C@H](CNC(=O)c2cc(Br)c(Br)[nH]2)CC1 | 100 |  |  |
| O=C(O)CC(=O)N1CCN(C(=O)c2cc(Br)c(Br)[nH]2)CC1 |  | 1080 | IC50 (DNA gyrase subunit B [5]): Not Active |
| Nc1ncc(C(=O)N2CCN(Cc3ccc[nH]3)CC2)[nH]1 | 100 |  |  |
| O=C(NC1CCN(C(=O)c2ccc(O)c(O)c2)CC1)c1cc2ccccc2[nH]1 |  | 150 |  |
| O=C(O)CCNC(=O)[C@H]1CC[C@@H](NC(=O)c2cc(Br)c(Br)[nH]2)CC1 |  | 100 |  |
| COC(=O)CCNC(=O)[C@H]1CC[C@H](CNC(=O)c2cc(Br)c(Br)[nH]2)CC1 | 100 |  |  |
| CO[C@@H]1[C@@H](OC(N)=O)[C@@H](O)[C@H](Oc2ccc3c(O)c(NC(=O)c4ccc(O)c(CC=C(C)C)c4)c(=O)oc3c2C)OC1(C)C [NOVOBIOCIN] |  |  | IC50 [6]: 0.01 µM; IC50 [7]: 0.08 µM |
| O=C(O)CCC(=O)N1CCC(N(Cc2ccccc2)C(=O)c2cc3ccccc3[nH]2)CC1 | 100 |  |  |
| O=C(NC1CCN(C(=O)c2ccc(O)c(O)c2)CC1)c1cc(Br)c(Br)[nH]1 |  | 2.84 |  |
| COC(=O)c1cccc(CN2CCC(NC(=O)c3cc(Br)c(Br)[nH]3)CC2)c1 | 100 |  |  |
| O=C(O)CNC(=O)[C@H]1CC[C@@H](NC(=O)c2cc(Br)c(Br)[nH]2)CC1 | 100 |  |  |
| O=C(O)CNC(=O)[C@H]1CC[C@H](NC(=O)c2cc(Br)c(Br)[nH]2)CC1 |  | 15.1 |  |
| O=C(O)c1ccc(CN2CCC(NC(=O)c3cc(Br)c(Br)[nH]3)CC2)cc1 |  | 63.1 | Activity [4]: 100% |
| Nc1ncc(C(=O)N2CCN(C(=O)c3ccc[nH]3)CC2)[nH]1 | 100 |  |  |
| Nc1ncc(C(=O)N2CCN(C(=O)c3c[nH]c4ccccc34)CC2)[nH]1 | 100 |  |  |
| COC(=O)CC(=O)N1CCN(C(=O)c2cc(Br)c(Br)[nH]2)CC1 | 78 |  |  |
| Nc1ncc(C(=O)N2CCN(C(=O)[C@@H]3CCCN3)CC2)[nH]1 | 100 |  |  |
